Source: PubChem (SRMLSC)
HCT116 bCat-KO: beta-catenin-lacking colon tumor cell growth suppression; hit rate 1.5% among 140,000; viability, % at 10 µM; HCT116 beta-catenin knockout viability, CellTiter-Glo, 60 h; active compounds read low;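 active = viability at or under a set limit, the compound median less 4 SD, cut at about 6% in these data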
PTEN del growth: growth suppressors of cells with PTEN tumor suppressor deletion | HCT116 PTEN-null viability, CellTiter-Glo, 60 h; active compounds read low | viability, % at 10 µM | hit rate 1.2% among 140,000 | AID 827;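 active = viability at or below a set limit, 4 SD under the median of all tested compounds, cut at about 3.7% in these data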;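 note: PTEN knockout HCT116 line with beta catenin targeted HCT116 as companion control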
H69AR inhibit: blocks growth of human H69AR lung tumor cells | hit rate 6% among 85,000 | viability, % at 10 µM | H69AR lung tumor viability, ATP luminescence, 72 h; active compounds read low | AID 598;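 active = viability at or below 40%; inactive = viability above 40%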;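 note: multidrug resistant small cell line overexpressing MRP-1 efflux transporter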
HUVEC inhibit: blocks proliferation of human endothelial cells; hit rate 1.1% among 86,000; HUVEC proliferation, CellTiter-Glo luminescence, 72 h; active compounds read low; AID 648; viability, % at 10 µM (by protocol);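 active = viability at or below 30%; inactive = viability above 30%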
Fibroblast inh: blocks proliferation of human lung fibroblasts | LL 47 human lung fibroblast viability, ATP luminescence; active compounds read low | viability, % at 10 µM | hit rate 1.1% among 85,000;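 active = viability at or below 50% in the single dose screen; inactive = viability above 50%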;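 note: compound exposure lasted 72 h before the ATP readout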
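test system = LL 47 human lung fibroblasts | amount = 1,150 fibroblasts seeded per well | medium = 15% FBS in IMEM | times = overnight cell rest, 72 h compound treatment at 37 °C | measured by = CellTiter-Glo luminescence measuring cellular ATP | read-out = viability percentage against median untreated-cell control | benchmarks = cell-only wells, no compound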
Large screens that a line does not name were inactive. Only a selection was taken, and hits are over-represented in it overall.

CCN(CC)c1ccc(NC2=C(Cl)C(=O)c3ccccc3C2=O)cc1	HCT116 bCat-KO 0.8, PTEN del growth 0.5 (no result: H69AR inhibit, HUVEC inhibit, Fibroblast inh)
CC(C)(C)CC(C)(C)c1ccc(O)c(CN2CCN(CCC#N)CC2)c1	H69AR inhibit 5.8
CCOC(=O)C1C(c2cccc(F)c2)NC(=S)NC1(O)C(F)(F)F (stereo unspecified)	none (no result: H69AR inhibit, HUVEC inhibit, Fibroblast inh)
CCOc1ccc(N(CC(=O)Nc2ccccc2C)S(=O)(=O)c2c(C)noc2C)cc1	H69AR inhibit 19, Fibroblast inh 49
CCC(C)N=Cc1c(NCc2ccco2)nc2c(C)cccn2c1=O (stereo unspecified)	none
Cc1ccc(C2C(C#N)=C(N)Oc3cc4c(cc32)OCO4)cc1 (stereo unspecified)	H69AR inhibit 15
Cc1cccc(NC(=O)C2SC(=Nc3c(C)cccc3C)C(C(=O)N3CCOCC3)=C2N)c1 (stereo unspecified)	none (no result: H69AR inhibit, HUVEC inhibit, Fibroblast inh)
O=C(Cc1ccccc1)Nc1ccc2oc(-c3cccnc3)nc2c1	none
COc1ccccc1Nc1nc(N)nc(-c2cc3ccccc3o2)n1	H69AR inhibit 10
COc1ccc2c(c1)nc(SCC(=O)c1cccs1)n2C	none (no result: H69AR inhibit, HUVEC inhibit, Fibroblast inh)
COc1cc2[nH]c(=O)n(CCCCCC(=O)NCCc3c[nH]c4ccccc34)c(=O)c2cc1OC	none
CCOc1ccc(N(CC(=O)Nc2ccc(C)c(C)c2)S(=O)(=O)c2c(C)noc2C)cc1	none
CCOc1cc(C(=O)Nc2cc(C)on2)cc(OCC)c1OCC	none
Cc1nc2c3cc(Cl)ccc3n(CCN3CCCCC3)c2s1	H69AR inhibit 26, Fibroblast inh 49
Cc1nc([N+](=O)[O-])c(N2CCN(Cc3ccccc3)CC2)n1Cc1ccccc1	none
COc1cccc(C(=O)NC(Cc2ccccc2)c2ccc3c(c2)OCCCO3)c1 (stereo unspecified)	none (no result: H69AR inhibit, HUVEC inhibit, Fibroblast inh)
Nc1nc2ccccc2n1/N=C/c1ccc([N+](=O)[O-])s1	HCT116 bCat-KO 3.5, PTEN del growth 2.6 (no result: H69AR inhibit, HUVEC inhibit, Fibroblast inh)
CNc1ccc(Br)cc(C(=O)/C=C/c2cccc(OC)c2OC)c1=O	H69AR inhibit 5.3
CCCCSc1nc2c(cnn2-c2ccc(Cl)cc2)c(=O)[nH]1	none
Cc1nc2ccccc2c(=O)n1/N=C/c1cn(-c2ccccc2)nc1-c1cccs1	H69AR inhibit 35
C=CCCCCCCCCC(=O)NNC1=CC(=O)CC(C)(C)C1	none
CC(C)CCn1c(SCC(N)=O)nc2c1c(=O)n(C)c(=O)n2C	H69AR inhibit 39
Cc1nc2ccc(NC(=O)c3cc([N+](=O)[O-])cc([N+](=O)[O-])c3Cl)cc2s1	none (no result: H69AR inhibit, HUVEC inhibit, Fibroblast inh)
Nc1nonc1-c1nc2ccccc2n1Cc1ccc(F)cc1Cl	H69AR inhibit 39
FC(F)(F)c1cc(-c2ccco2)nc(-n2cnc3ccccc32)n1	H69AR inhibit 25
O=C(O)c1ccccc1C(=O)N(Cc1ccccc1)Cc1ccccc1	none
C#CCSc1nc(-c2cccs2)ccc1C#N	none
O=C1C(=O)c2c(C(=O)c3ccccc3)coc2-c2ccccc21	HCT116 bCat-KO 1.8, PTEN del growth 1.5, H69AR inhibit 0.5, HUVEC inhibit 3.2, Fibroblast inh 36
C[C@]12CCC(=O)C=C1CC[C@@H]1[C@@H]2CC[C@@]2(C)[C@H]1CC[C@]2(O)C(=O)CO	none
Cc1ccc(NC(=O)c2sc(Cl)nc2C)c(C)c1	none (no result: H69AR inhibit, HUVEC inhibit, Fibroblast inh)
COc1ccc(OC)c(NC(=O)COC(=O)CN(C)S(=O)(=O)c2ccc(C)cc2)c1	none (no result: H69AR inhibit, HUVEC inhibit, Fibroblast inh)
Cc1c(C(=O)OCc2ccccc2)[nH]c2c1C(=O)CC(c1ccco1)C2 (stereo unspecified)	H69AR inhibit 26, HUVEC inhibit 22, Fibroblast inh 27
N=c1c(C(=O)NCc2ccc3c(c2)OCO3)cc2c(=O)n3ccccc3nc2n1Cc1cccnc1	none
COc1cc(OC)nc(NC(=O)CSc2nnc(-c3ccccc3)n2C2CCCCC2)n1	none (no result: HCT116 bCat-KO, PTEN del growth)
COc1ccc(C2CC(c3ccc(Cl)c(Cl)c3)Nc3nc(N)nn32)cc1 (stereo unspecified)	H69AR inhibit 34
COCCCNC(=O)c1c(NC(=O)C2COc3ccccc3O2)sc2c1CCCC2 (stereo unspecified)	H69AR inhibit 35
c1ccc(-c2nc(Sc3ncnc4c3cnn4-c3ccccc3)n[nH]2)cc1	H69AR inhibit 27
COc1ccc(-c2cc(C3CC3)nc(SCC(=O)c3cccs3)c2C#N)cc1	none (no result: H69AR inhibit, HUVEC inhibit, Fibroblast inh)
O=C(c1coc(=O)c(Br)c1)N1CCCc2ccccc21	H69AR inhibit -0.6
Cc1ccc(C(C(=O)NC2CCCC2)N(Cc2ccc3c(c2)OCO3)C(=O)Cc2cccs2)cc1 (stereo unspecified)	none
COc1ccc(NC(=O)c2cc3c(s2)CCC(C)C3)cc1S(=O)(=O)N1CCOCC1 (stereo unspecified)	none (no result: H69AR inhibit, HUVEC inhibit, Fibroblast inh)
CCOc1ccccc1N1CCN(C(=O)CCCc2nc3ccccc3s2)CC1	none (no result: H69AR inhibit, HUVEC inhibit, Fibroblast inh)
Cc1nn2c(NCC(C)C)c3c(nc2c1-c1ccccc1)CCC3	H69AR inhibit 34
CCOC(=O)c1[nH]c2c(c1C)C(=O)CC(c1ccco1)C2 (stereo unspecified)	none
CC(C)Cn1c(=O)c(C(=O)N/N=C/c2cccc(F)c2)c(O)c2ccccc21	none (no result: H69AR inhibit, HUVEC inhibit, Fibroblast inh)
O=C(Nc1nnc(-c2ccccc2SCc2ccccc2F)s1)Nc1ccccc1F	HCT116 bCat-KO 1.3, PTEN del growth 1.4, H69AR inhibit 16, Fibroblast inh 26
CCCC(=O)NC(c1ccc2c(c1)OCO2)c1cc(Cl)c2cccnc2c1O (stereo unspecified)	HCT116 bCat-KO 4.1 (no result: H69AR inhibit, HUVEC inhibit, Fibroblast inh)
COc1ccc(C(NC(=O)c2c(F)c(F)c(F)c(F)c2F)c2ccccc2)cc1 (stereo unspecified)	HCT116 bCat-KO 1.3, PTEN del growth 1.7 (no result: H69AR inhibit, HUVEC inhibit, Fibroblast inh)
Cc1ccc(C(O)(C(=O)NNc2ccc3ccccc3n2)c2ccc(C)cc2)cc1	none (no result: H69AR inhibit, HUVEC inhibit, Fibroblast inh)
CCc1ccc(C(=O)CN2C(=O)NC(C)(CCc3ccccc3)C2=O)cc1 (stereo unspecified)	none (no result: H69AR inhibit, HUVEC inhibit, Fibroblast inh)
COc1ccc(OC)c(N=C(C)C2=C(O)COC2=O)c1	H69AR inhibit 22
O=C(O)C[CH2][Ge](=[O])[O][Ge](=[O])[CH2]CC(=O)O	none (no result: HCT116 bCat-KO, PTEN del growth)
CSc1c(CC(=O)Nc2ccccc2C(F)(F)F)n(Cc2ccccc2)c2ccccc12	none (no result: H69AR inhibit, HUVEC inhibit, Fibroblast inh)
O=C(CSc1ccc(Cl)cc1)Nc1cccc(-c2nc3ccccc3[nH]2)c1	none (no result: H69AR inhibit, HUVEC inhibit, Fibroblast inh)
COc1cc2c(=O)n(Cc3ccco3)c(=O)n(CC(=O)c3cccc(Br)c3)c2cc1OC	H69AR inhibit 2.4
COC(=O)c1cc(=O)n(Cc2ccc3c(c2)OCO3)c(=Nc2ccc(F)cc2)s1	H69AR inhibit 7.9
CCCC(=O)NC(c1ccco1)c1cc(Cl)c2cccnc2c1O (stereo unspecified)	HCT116 bCat-KO 6.0, H69AR inhibit 0.9, HUVEC inhibit 12, Fibroblast inh 3.1
O=S(=O)(Nc1cccc2nsnc12)c1ccccc1	none
CC(=O)c1cc2c(cc1NS(=O)(=O)c1ccccc1)OCO2	none
CC(NC(=O)CSc1nc2sc3c(c2c(=O)n1-c1ccccc1)CCCC3)c1ccccc1 (stereo unspecified)	H69AR inhibit 1.9
Cc1cccc2c1NC(=O)/C2=C\C(=O)c1cccs1	HCT116 bCat-KO 4.9, PTEN del growth 2.2, H69AR inhibit 2.1, HUVEC inhibit 29, Fibroblast inh 6.1
Cc1cc(C)cc(N(CC(=O)NCCSc2ccccn2)S(=O)(=O)c2ccccc2)c1	none (no result: H69AR inhibit, HUVEC inhibit, Fibroblast inh)
CCNc1ccc2c(Cl)cc(=O)oc2c1	H69AR inhibit 37
CN1/C(=C\C(=O)c2cccs2)C(C)(C)c2ccccc21	none (no result: H69AR inhibit, HUVEC inhibit, Fibroblast inh)
